Results: the RNAGym collection of RNA variant scans (doi:10.1126/science.aae0568)
Fewer inactive variants are shown than the library holds.

B1: tRNA (parent)
chain: GUUCCGUUGGCGUAAUGGUAACGCGUCUCCCUCCUAAGGAGAAGACUGCGGGUUCGAGUCCCGUACGGAACG

Variants of: B1
Assay: yeast fitness relative to wild type (ratio to wild type); higher = fitter; tRNA-Arg(CCU), competitive growth, 37 C, YPD
Procedure, shortened: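 For this measurement, the tRNA-Arg(CCU) gene was varied by chemical synthesis at a 3% per-site mutation rate across 69 sites, and each variant was placed at the native genomic locus in Saccharomyces cerevisiae. The pooled strains went through a 24-hour competition in YPD at 37°C in six parallel replicates, with amplicons from start and end populations read by 100-nucleotide paired-end sequencing. Darwinian fitness relative to wild type followed from the change in each genotype's frequency. Genotypes needed ≥ 100 starting reads, and estimates < 0.5 were set to 0.5.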

| Variant | yeast fitness |
| --- | --- |
| C5A C22U C30U G68U | ≤ 0.5 |
| C5A C22U C49U G50C | ≤ 0.5 |
| C5A C22U G39A U47C C61U | ≤ 0.5 |
| C5A C24A | 0.727 |
| C5A C24G C31G | 0.555 |
| C5A C24G C31G G51C U59G | ≤ 0.5 |
| C5A C24G C34G | ≤ 0.5 |
| C5A C24G C49U | ≤ 0.5 |
| C5A C24G G63A | ≤ 0.5 |
| C5A C24G U26A C29G U32A | 0.531 |
| C5A C24U A69C | 0.641 |
| C5A C24U C62U | 0.624 |
| C5A C24U G25C C30G G50C G56A C66U | ≤ 0.5 |
| C5A C24U U35C C66U | 0.549 |
| C5A C24U U64C | 0.639 |
| C5A C27A C34G | 0.507 |
| C5A C27A U28G C55U | ≤ 0.5 |
| C5A C27G | 0.709 |
| C5A C27G C30U U32C A36G A37U G67A | ≤ 0.5 |
| C5A C27G C33A A40U G48C U54A | 0.506 |
| C5A C27U A36U | ≤ 0.5 |
| C5A C27U A37U | ≤ 0.5 |
| C5A C27U A69U | 0.711 |
| C5A C27U G39C | ≤ 0.5 |

| Variant | yeast fitness |
| --- | --- |
| C5A C27U G39C C49U G58C C62U | ≤ 0.5 |
| C5A C29A A70U | ≤ 0.5 |
| C5A C29A C30G C55U C61G A65C | 0.554 |
| C5A C29G A37G G41A A43U | ≤ 0.5 |
| C5A C29G G56C U59A | 0.717 |
| C5A C29G G67C | 0.588 |
| C5A C29U | 0.731 |
| C5A C29U A69U | 0.632 |
| C5A C29U C66U | 0.581 |
| C5A C30A A70U | 0.742 |
| C5A C30A G51A | ≤ 0.5 |
| C5A C30A U64C | 0.547 |
| C5A C30G A36G A57U A65U | ≤ 0.5 |
| C5A C30G C31G U32C | 0.598 |
| C5A C30U G41C | ≤ 0.5 |
| C5A C31A | 0.971 |
| C5A C31A A37C C46U | ≤ 0.5 |
| C5A C31A A40C A43U A65G C66G | ≤ 0.5 |
| C5A C31A C49U | ≤ 0.5 |
| C5A C31A C55A C61A G63A | 0.671 |
| C5A C31A C55A C61A G63A G67U | ≤ 0.5 |
| C5A C31G | 0.889 |
| C5A C31G A37G A70U | 0.532 |
| C5A C31G A37G C62U G63C | 0.577 |

| Variant | yeast fitness |
| --- | --- |
| C5A C31G C55A | ≤ 0.5 |
| C5A C31G G56C G58C | ≤ 0.5 |
| C5A C31G G63U | ≤ 0.5 |
| C5A C31G U54C | 0.588 |
| C5A C31U | 0.885 |
| C5A C31U A37C | 0.561 |
| C5A C31U A69U | 0.786 |
| C5A C31U A70G | 0.614 |
| C5A C31U C33U A42C C49U A65C | ≤ 0.5 |
| C5A C31U G48C C55A A69C | ≤ 0.5 |
| C5A C31U U35C C49G | ≤ 0.5 |
| C5A C33A | 0.67 |
| C5A C33A A40C G41A U59A U64A C66G | 0.584 |
| C5A C33A G38A A45C G52A U54G G67A | ≤ 0.5 |
| C5A C33G C34A A40C G67A | ≤ 0.5 |
| C5A C33G C49U C61G A69C | ≤ 0.5 |
| C5A C33U | 0.603 |
| C5A C33U A36G | 0.532 |
| C5A C33U A43U C49G G50C C61U C66U | ≤ 0.5 |
| C5A C33U C46A | ≤ 0.5 |
| C5A C33U C46G | ≤ 0.5 |
| C5A C33U C46G C66G G67A A69C | ≤ 0.5 |
| C5A C33U G39C C55A G67C | ≤ 0.5 |
| C5A C34G A65C | ≤ 0.5 |

| Variant | yeast fitness |
| --- | --- |
| C5A C34G C46U A70U | ≤ 0.5 |
| C5A C34G C49G A65G | ≤ 0.5 |
| C5A C34G C49G U64C | ≤ 0.5 |
| C5A C34G C66U | ≤ 0.5 |
| C5A C34U | 0.786 |
| C5A C34U C49A G52A | ≤ 0.5 |
| C5A C34U C55A | ≤ 0.5 |
| C5A C34U G41C A69G | ≤ 0.5 |
| C5A C34U U35A C49A U54A | 0.661 |
| C5A C46G | 0.719 |
| C5A C46G C49A G67C | ≤ 0.5 |
| C5A C46G C49U | 0.727 |
| C5A C46U | 0.997 |
| C5A C46U C49U | 0.809 |
| C5A C46U U59C | 0.728 |
| C5A C49A G68C | 0.536 |
| C5A C49G | 0.704 |
| C5A C49U | 0.848 |
| C5A C55A A69C | ≤ 0.5 |
| C5A C55G | 0.618 |
| C5A C55U A65G | 0.583 |
| C5A C60A | 0.651 |
| C5A C60G C66G A69G | ≤ 0.5 |
| C5A C60U A65C | ≤ 0.5 |

| Variant | yeast fitness |
| --- | --- |
| C5A C61G | 0.609 |
| C5A C61G A70G | 0.585 |
| C5A G6A U16A A45G G50A | ≤ 0.5 |
| C5A G6C A15G A40G | ≤ 0.5 |
| C5A G6C A15G A40G G67A | ≤ 0.5 |
| C5A G6C C11G U19A C49A | 0.571 |
| C5A G6C C30G A42G | 0.606 |
| C5A G6C G63A | ≤ 0.5 |
| C5A G9A G41A U53C U64A | ≤ 0.5 |
| C5A G9C A36U G50A U59G | 0.542 |
| C5A G9C A36U U54A C55U | ≤ 0.5 |
| C5A G9C A40G | ≤ 0.5 |
| C5A G9C G38C G63C C66U | ≤ 0.5 |
| C5A G10A A21C C24A A65C | ≤ 0.5 |
| C5A G10A U35C C49A | ≤ 0.5 |
| C5A G10C C22U A43G G58C C66G | ≤ 0.5 |
| C5A G10C U26C G52C | ≤ 0.5 |
| C5A G10U C30U A43C A69C | ≤ 0.5 |
| C5A G12A A37G A43C C55G G68A | ≤ 0.5 |
| C5A G12A G48A C61U | ≤ 0.5 |
| C5A G12A U35C G44A G48C C55G A69U | ≤ 0.5 |
| C5A G12C C34U | ≤ 0.5 |
| C5A G12C G18C C30A C31G U54G | 0.605 |
| C5A G12C G18C C30A C31G U54G A65G | ≤ 0.5 |

| Variant | yeast fitness |
| --- | --- |
| C5A G17A A36G A70G | ≤ 0.5 |
| C5A G17A A40G C46A | ≤ 0.5 |
| C5A G17A A40U | ≤ 0.5 |
| C5A G17A C34A | ≤ 0.5 |
| C5A G17A C46A C55G | ≤ 0.5 |
| C5A G17A C55U | ≤ 0.5 |
| C5A G17A G44C | 0.532 |
| C5A G17C A43U | 0.543 |
| C5A G17C A43U U59A | 0.609 |
| C5A G17C A57C | 0.551 |
| C5A G17C C22U C60G C61U | 0.947 |
| C5A G17C C27G | 0.57 |
| C5A G17C G18C G58A U59G | 0.535 |
| C5A G17C G25A U59C | ≤ 0.5 |
| C5A G17C G39C | ≤ 0.5 |
| C5A G17U A69C A70G | ≤ 0.5 |
| C5A G18A | 0.818 |
| C5A G18A G52A C55G | 0.526 |
| C5A G18A G52C | ≤ 0.5 |
| C5A G18C G50A | ≤ 0.5 |
| C5A G18C U19A C27A C33A C61G A70G | ≤ 0.5 |
| C5A G23A C24U A36C | ≤ 0.5 |
| C5A G23A G39C G41C A70C | ≤ 0.5 |
| C5A G23C C61G C62U C66U | ≤ 0.5 |

| Variant | yeast fitness |
| --- | --- |
| C5A G23C G41C G50C | ≤ 0.5 |
| C5A G23C G50C | ≤ 0.5 |
| C5A G23C U32G A69U | ≤ 0.5 |
| C5A G25A C29A C30U | 0.758 |
| C5A G38A | 0.664 |
| C5A G38A U47C | 0.599 |
| C5A G38C | 0.732 |
| C5A G38U C55A | ≤ 0.5 |
| C5A G39A | 0.83 |
| C5A G39A C49U | 0.541 |
| C5A G39A C60U C62A | 0.557 |
| C5A G39A G44A | 0.62 |
| C5A G39C C46A C60G | ≤ 0.5 |
| C5A G39C C60G C62A | ≤ 0.5 |
| C5A G41A A42C G50C A70G | 0.502 |
| C5A G41A A57C C62A | 0.54 |
| C5A G41A A57G | 0.545 |
| C5A G41A G56C A65C | ≤ 0.5 |
| C5A G41C | 0.779 |
| C5A G48C | 0.953 |
| C5A G48C A57G | 0.557 |
| C5A G48C A57U | ≤ 0.5 |
| C5A G48C G51C U53A | ≤ 0.5 |
